Assay results: ChEMBL document CHEMBL5058577, “EUbOPEN Chemogenomics Library 2 (Multiplex)” (2022)

System: HEK-293T
Assay: Multiplex assay against HEK293T
Format: toxicity, cell-based
Conditions: human
In short: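 Phenotypes for tubulin, mitochondrial mass and membrane permeability are expressed as per cents of healthy-nucleus cells. Cells were stained live at seeding with Hoechst33342, BioTracker Green Microtubule Cytoskeleton Dye, MitoTracker Red and Annexin V Alexa Fluor 680, then imaged after compound addition on a CQ1 microscope at 37°C and 5% CO2. Machine-learning gating in CellPathfinder separated Hoechst high-intensity objects from normal cells, divided normal cells by nuclear state (healthy, pyknosed, fragmented) and divided pyknosed cells into mitotic or apoptotic.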

[1] = 12 h, 1 µM, compound concentration 1 uM, replicate 1
[2] = 12 h, 1 µM, compound concentration 1 uM, replicate 2
[3] = 12 h, 10 µM, compound concentration 10 uM, replicate 1
[4] = 12 h, 10 µM, compound concentration 10 uM, replicate 2
[5] = 24 h, 1 µM, compound concentration 1 uM, replicate 1
[6] = 24 h, 1 µM, compound concentration 1 uM, replicate 2
[7] = 24 h, 10 µM, compound concentration 10 uM, replicate 1
[8] = 24 h, 10 µM, compound concentration 10 uM, replicate 2
[9] = 48 h, 1 µM, compound concentration 1 uM, replicate 1
[10] = 48 h, 1 µM, compound concentration 1 uM, replicate 2
[11] = 48 h, 10 µM, compound concentration 10 uM, replicate 1
[12] = 48 h, 10 µM, compound concentration 10 uM, replicate 2

Compound: CC(/C=C1\SC(=S)N(CCCC(=O)Nc2ccc(C(=O)O)c(O)c2)C1=O)=C\c1ccccc1
- Population Apoptotic (%) [1]: 34%
- Population Fragmented Nuclei (%) [1]: 6%
- Population Healthy Nuclei (%) [1]: 81%
- Population Hoechst High Intensity Objects (%) [1]: 6%
- Population Membrane Permeable-Phenotype (%) [1]: 0%
- Population Mitochondria Different-Phenotype (%) [1]: 41%
- Population Mitotic Cells (%) [1]: 65%
- Population Normal (%) [1]: 93%
- Population Pyknosed Nuclei (%) [1]: 11%
- Population Tubulin-Different-Phenotype (%) [1]: 31%
- Total Cell Count [1]: 422
- Population Apoptotic (%) [2]: 50%
- Population Healthy Nuclei (%) [2]: 84%
- Population Mitochondria Different-Phenotype (%) [2]: 62%
- Population Mitotic Cells (%) [2]: 50%
- Population Pyknosed Nuclei (%) [2]: 8%
- Population Tubulin-Different-Phenotype (%) [2]: 20%
- Total Cell Count [2]: 389
- Population Apoptotic (%) [3]: 43%
- Population Fragmented Nuclei (%) [3]: 5%
- Population Healthy Nuclei (%) [3]: 76%
- Population Hoechst High Intensity Objects (%) [3]: 7%
- Population Membrane Permeable-Phenotype (%) [3]: 0%
- Population Mitochondria Different-Phenotype (%) [3]: 45%
- Population Mitotic Cells (%) [3]: 56%
- Population Normal (%) [3]: 92%
- Population Pyknosed Nuclei (%) [3]: 18%
- Population Tubulin-Different-Phenotype (%) [3]: 35%
- Total Cell Count [3]: 313
- Population Apoptotic (%) [4]: 51%
- Population Healthy Nuclei (%) [4]: 79%
- Population Mitochondria Different-Phenotype (%) [4]: 49%
- Population Mitotic Cells (%) [4]: 48%
- Population Pyknosed Nuclei (%) [4]: 15%
- Population Tubulin-Different-Phenotype (%) [4]: 26%
- Total Cell Count [4]: 327
- Population Apoptotic (%) [5]: 27%
- Population Fragmented Nuclei (%) [5]: 9%
- Population Healthy Nuclei (%) [5]: 79%
- Population Hoechst High Intensity Objects (%) [5]: 4%
- Population Membrane Permeable-Phenotype (%) [5]: 0%
- Population Mitochondria Different-Phenotype (%) [5]: 28%
- Population Mitotic Cells (%) [5]: 72%
- Population Normal (%) [5]: 95%
- Population Pyknosed Nuclei (%) [5]: 10%
- Population Tubulin-Different-Phenotype (%) [5]: 26%
- Total Cell Count [5]: 604
- Population Apoptotic (%) [6]: 31%
- Population Fragmented Nuclei (%) [6]: 7%
- Population Healthy Nuclei (%) [6]: 83%
- Population Hoechst High Intensity Objects (%) [6]: 7%
- Population Mitochondria Different-Phenotype (%) [6]: 52%
- Population Mitotic Cells (%) [6]: 68%
- Population Normal (%) [6]: 92%
- Population Pyknosed Nuclei (%) [6]: 8%
- Population Tubulin-Different-Phenotype (%) [6]: 21%
- Total Cell Count [6]: 491
- Population Apoptotic (%) [7]: 33%
- Population Fragmented Nuclei (%) [7]: 8%
- Population Healthy Nuclei (%) [7]: 75%
- Population Hoechst High Intensity Objects (%) [7]: 5%
- Population Membrane Permeable-Phenotype (%) [7]: 0%
- Population Mitochondria Different-Phenotype (%) [7]: 34%
- Population Mitotic Cells (%) [7]: 66%
- Population Normal (%) [7]: 94%
- Population Pyknosed Nuclei (%) [7]: 16%
- Population Tubulin-Different-Phenotype (%) [7]: 31%
- Total Cell Count [7]: 369
- Population Apoptotic (%) [8]: 39%
- Population Healthy Nuclei (%) [8]: 79%
- Population Hoechst High Intensity Objects (%) [8]: 6%
- Population Mitochondria Different-Phenotype (%) [8]: 40%
- Population Mitotic Cells (%) [8]: 60%
- Population Normal (%) [8]: 93%
- Population Pyknosed Nuclei (%) [8]: 12%
- Population Tubulin-Different-Phenotype (%) [8]: 20%
- Total Cell Count [8]: 422
- Population Apoptotic (%) [9]: 23%
- Population Fragmented Nuclei (%) [9]: 13%
- Population Healthy Nuclei (%) [9]: 79%
- Population Hoechst High Intensity Objects (%) [9]: 2%
- Population Membrane Permeable-Phenotype (%) [9]: 1%
- Population Mitochondria Different-Phenotype (%) [9]: 16%
- Population Mitotic Cells (%) [9]: 76%
- Population Normal (%) [9]: 97%
- Population Pyknosed Nuclei (%) [9]: 7%
- Population Tubulin-Different-Phenotype (%) [9]: 14%
- Total Cell Count [9]: 998
- Population Apoptotic (%) [10]: 19%
- Population Fragmented Nuclei (%) [10]: 14%
- Population Hoechst High Intensity Objects (%) [10]: 5%
- Population Membrane Permeable-Phenotype (%) [10]: 0%
- Population Mitochondria Different-Phenotype (%) [10]: 26%
- Population Mitotic Cells (%) [10]: 80%
- Population Normal (%) [10]: 94%
- Population Pyknosed Nuclei (%) [10]: 6%
- Population Tubulin-Different-Phenotype (%) [10]: 13%
- Total Cell Count [10]: 673
- Population Apoptotic (%) [11]: 24%
- Population Fragmented Nuclei (%) [11]: 9%
- Population Healthy Nuclei (%) [11]: 79%
- Population Hoechst High Intensity Objects (%) [11]: 3%
- Population Membrane Permeable-Phenotype (%) [11]: 2%
- Population Mitochondria Different-Phenotype (%) [11]: 25%
- Population Mitotic Cells (%) [11]: 75%
- Population Normal (%) [11]: 96%
- Population Pyknosed Nuclei (%) [11]: 10%
- Population Tubulin-Different-Phenotype (%) [11]: 22%
- Total Cell Count [11]: 479
- Population Apoptotic (%) [12]: 39%
- Population Fragmented Nuclei (%) [12]: 11%
- Population Healthy Nuclei (%) [12]: 82%
- Population Hoechst High Intensity Objects (%) [12]: 5%
- Population Mitochondria Different-Phenotype (%) [12]: 23%
- Population Mitotic Cells (%) [12]: 60%
- Population Normal (%) [12]: 94%
- Population Pyknosed Nuclei (%) [12]: 6%
- Population Tubulin-Different-Phenotype (%) [12]: 24%
- Total Cell Count [12]: 555
